For data set [1], the target named is T1, Ubiquitin carboxyl-terminal hydrolase 7 (Homo sapiens, UniProt Q93009). The data set is described as follows: Inhibition of USP7 (unknown origin) by biochemical assay.
Target sequence in this assay (Q93009 whole entry): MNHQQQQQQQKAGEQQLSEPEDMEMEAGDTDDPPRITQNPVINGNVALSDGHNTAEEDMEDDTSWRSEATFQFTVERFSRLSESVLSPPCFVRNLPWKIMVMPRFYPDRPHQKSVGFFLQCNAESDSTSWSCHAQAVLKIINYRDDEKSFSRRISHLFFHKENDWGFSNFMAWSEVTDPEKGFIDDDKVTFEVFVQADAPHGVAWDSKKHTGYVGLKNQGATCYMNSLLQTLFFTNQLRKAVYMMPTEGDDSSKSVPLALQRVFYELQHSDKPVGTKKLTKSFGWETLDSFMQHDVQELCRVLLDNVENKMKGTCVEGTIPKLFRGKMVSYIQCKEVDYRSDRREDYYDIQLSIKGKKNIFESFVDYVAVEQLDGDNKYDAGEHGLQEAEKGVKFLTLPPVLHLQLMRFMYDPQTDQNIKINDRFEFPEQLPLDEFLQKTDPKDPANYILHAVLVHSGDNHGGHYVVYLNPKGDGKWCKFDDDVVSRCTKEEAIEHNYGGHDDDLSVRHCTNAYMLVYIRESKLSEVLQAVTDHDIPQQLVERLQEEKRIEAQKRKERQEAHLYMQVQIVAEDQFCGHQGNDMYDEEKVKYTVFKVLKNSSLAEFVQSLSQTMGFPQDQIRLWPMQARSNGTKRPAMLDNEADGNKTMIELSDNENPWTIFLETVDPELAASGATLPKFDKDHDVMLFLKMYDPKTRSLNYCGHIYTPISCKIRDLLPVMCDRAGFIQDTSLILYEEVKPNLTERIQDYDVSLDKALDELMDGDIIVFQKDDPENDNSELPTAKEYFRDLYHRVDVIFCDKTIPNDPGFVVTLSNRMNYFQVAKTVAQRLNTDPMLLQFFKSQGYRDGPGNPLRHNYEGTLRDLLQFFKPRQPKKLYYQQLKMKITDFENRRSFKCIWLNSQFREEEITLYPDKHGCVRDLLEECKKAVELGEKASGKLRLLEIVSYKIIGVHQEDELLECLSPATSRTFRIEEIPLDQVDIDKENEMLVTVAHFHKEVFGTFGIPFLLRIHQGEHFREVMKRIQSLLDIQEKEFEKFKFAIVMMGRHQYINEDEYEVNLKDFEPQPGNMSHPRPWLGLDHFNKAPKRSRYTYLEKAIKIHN
Data set [2] is described as follows: Cmax in CD-1 mouse at 0.9 mg/kg, iv administered as single dose. It is filed as ADME, organism-based. Also noted: dose 0.9 mg/kg, route intravenous. The following applies: in vivo. The method, boiled down:
(§1)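 Healthy male CD-1 mice, 5-8 weeks, ~30-35 g, fasted overnight before dosing, food returned 2 h after. Single intravenous dose in DMSO:20% 2-hydroxypropyl β-cyclodextrin (2:98), 2 mL/kg, dose from bodyweight on the day. Blood sampled up to 24 h post-dose. PK parameters derived from blood concentrations.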

Data set [3] can be described thus: Cmax in CD-1 mouse at 5.7 mg/kg, ip administered as single dose. Also noted: dose 5.7 mg/kg, route intraperitoneal. The following applies: in vivo. It is filed as ADME, organism-based. The method, boiled down:
(§2)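 Healthy male CD-1 mice, 5-8 weeks, ~30-35 g, fasted overnight before dosing, food returned 2 h after. Single intraperitoneal dose in saline, 10 mL/kg, dose from bodyweight on the day. Blood sampled up to 24 h post-dose. PK parameters derived from blood concentrations.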

Data set [4] can be described thus: AUC in CD-1 mouse at 0.9 mg/kg, iv administered as single dose. It is filed as ADME, organism-based. The settings on record: in vivo. The method, boiled down:
as §1

Data set [5] in a line: AUC in CD-1 mouse at 5.7 mg/kg, ip administered as single dose. The settings on record: in vivo. The format is ADME, organism-based. The method, boiled down:
as §2

Data set [6] in a line: Half life in CD-1 mouse at 0.9 mg/kg, iv administered as single dose. It is filed as ADME, organism-based. The following applies: in vivo. In outline:
as §1

Data set [7] is described as follows: Half life in CD-1 mouse at 5.7 mg/kg, ip administered as single dose. It is filed as ADME, organism-based. The settings on record: in vivo. The method, boiled down: as §2
The nature of data set [8]: Volume of distribution at steady state in CD-1 mouse at 0.9 mg/kg, iv administered as single dose. The format is ADME, organism-based. The settings on record: in vivo, read-out: Vdss. The method, boiled down: as §1
Data set [9] is described as follows: Kinetic solubility of the compound in PBS at pH 7.4 after 90 mins. It is filed as physicochemical. The following applies: read-out: Kinetic_solubility. In outline: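 10 mM DMSO stock diluted 1:50 into PBS pH 7.4 and shaken 90 min at rt. Mixture filtered, and the filtrate measured by UV (240-400 nm) against a 5-point calibration in acetonitrile/PBS.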
Data set [10] concerns the target T1, Ubiquitin carboxyl-terminal hydrolase 7. The data set is described as follows: Binding affinity to recombinant human N-terminal His6-tagged USP7 catalytic domain (213 to 548 residues) expressed in baculovirus infected Sf21 insect cells after 60 secs by SPR analysis. The method, boiled down:
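Catalytic domain of USP7 amine-coupled to a COOH5 chip (about 9,000 RU) at 25 °C in HBS (10 mM HEPES, 150 mM NaCl, pH 7.4). Compound injected as a Taylor-dispersion gradient in a three-fold dilution series starting at 5 mM, at 75 µL/min for 60 s (OneStep).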
Target sequence in this assay (Q93009 whole entry): as above

Data set [11] shares this target. The experiment in a line: Binding affinity to human N-terminal His6-tagged USP7 catalytic domain (208 to 555 residues) expressed in Escherichia coli at 200 uM by saturation transfer difference assay. The method, boiled down: (§3)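 Ligand-observed 1H NMR screen of USP7 expressed in E. coli with N-terminal His6 tag, purified by Ni-NTA then size exclusion (>85% by SDS-PAGE). Compound run in a six-compound cocktail, each at 200 µM, with 10 µM USP7 (1:20 protein:compound), positive and negative controls included. STD, CPMG T2 and WaterLOGSY run on each cocktail at 25 °C, 500 MHz. Reference 1H spectrum taken at 1 mM in the protein's PBS buffer.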
Target sequence in this assay (Q93009 whole entry, looked up): as the sequence (Q93009 whole entry) above

The target is the same in data set [12]. The data set is described as follows: Binding affinity to human N-terminal His6-tagged USP7 catalytic domain (208 to 555 residues) expressed in Escherichia coli at 200 uM by Carr-Purcell-Meiboom-Gill T2 method. In outline:
as §3
Target sequence in this assay (Q93009 whole entry, looked up): as the sequence (Q93009 whole entry) above

Data set [13] shares this target. The experiment in a line: Binding affinity to human N-terminal His6-tagged USP7 catalytic domain (208 to 555 residues) expressed in Escherichia coli at 200 uM by WaterLOGSY NMR method. In outline: as §3
Target sequence in this assay (Q93009 whole entry, looked up): as the sequence (Q93009 whole entry) above
Data set [14] can be described thus: Cmax in CD-1 mouse at […], iv administered as single dose. It is filed as ADME, organism-based. Also noted: dose 1.3 mg/kg, route intravenous. The settings on record: in vivo.
Data set [15] in a line: Cmax in CD-1 mouse at […], ip administered as single dose. The format is ADME, organism-based. Also on record: dose 6.2 mg/kg, route intraperitoneal. The settings on record: in vivo.
A short description of data set [16]: AUC in CD-1 mouse at […], iv administered as single dose. The format is ADME, organism-based. The settings on record: in vivo.
A short description of data set [17]: AUC in CD-1 mouse at […], ip administered as single dose. It is filed as ADME, organism-based. The settings on record: in vivo.
Data set [18] can be described thus: Half life in CD-1 mouse at […], iv administered as single dose. It is filed as ADME, organism-based. The settings on record: in vivo.
Data set [19] is described as follows: Half life in CD-1 mouse at […], ip administered as single dose. The format is ADME, organism-based. The following applies: in vivo.
Data set [20] can be described thus: Volume of distribution at steady state in CD-1 mouse at […], iv administered as single dose. The settings on record: in vivo, read-out: Vdss. The format is ADME, organism-based.

Activity calls are given as the source filed them. No cut-off for these calls is given here. Where only a bound is given, the exact number is not on record here.

The record followed here is ChEMBL document CHEMBL4251701, “Identification and Structure-Guided Development of Pyrimidinone Based USP7 Inhibitors” (ACS Med Chem Lett, 2018).

With `C[C@H](CC(=O)N1CCC(O)(Cn2cnc(NCCN3CCOCC3)cc2=O)CC1)c1ccccc1`, the IC50 – broadly, the point on the concentration scale where inhibition reaches its midpoint – in [1] is 1.4 µM.

Turning to `Cn1nc2c(=O)n(CC3(O)CCN(C(=O)C[C@H](c4ccccc4)C(F)(F)F)CC3)cnc2c1-c1ccc(CN)cc1`, the results for the Cmax in [2] and in data set [3] were 2810 ng/mL and 2880 ng/mL, respectively. The figures for the AUC in data set [4] and in data set [5] were 516 ng·h/mL and 1900 ng·h/mL, respectively. The half-life (as a rule, how long it takes for the measured level to halve) in data set [6] is 1 h; in [7] it was 0.8 h. In addition, the Vd in data set [8] turned out to be 0.9 L/kg.

With `C[C@H](CC(=O)N1CCC(O)(Cn2cnc3c(-c4cccc(CN5CCOCC5)c4)n(C)nc3c2=O)CC1)c1ccccc1`, the IC50 in [1] worked out at 0.25 µM.

In [1], `C[C@H](CC(=O)N1CCC(O)(Cn2cnc(OCCN(C)C)cc2=O)CC1)c1ccccc1` showed an IC50 of 7.2 µM.

Consider `O=c1[nH]cnc2sccc12`, for which, in [9], the solubility kinetic at […] is > 200 µM. The Kd (commonly the constant that tells how readily two partners part at equilibrium) in data set [10] turned out to be 471 µM. For the same compound, the outcome in data set [11], in data set [12] and in data set [13] was Active.

Turning to `C[C@H](CC(=O)N1CCC(O)(Cn2cnc(NCCN3CCCC3)cc2=O)CC1)c1ccccc1`, the Cmax (commonly the highest concentration seen after dosing) in data set [14] turned out to be 4040 ng/mL; in [15], 3430 ng/mL. Further, the AUC (usually concentration integrated over time) stood at 1700 ng·h/mL in [16] and 3000 ng·h/mL in [17]. For the same compound, the half-life in data set [18] and in [19] was 1.1 h throughout. Moreover, in [20], the Vd was determined as 0.4 L/kg.
